This is an account of results in the EternaBench riboswitch data.

Broadly, the apparent Kd is the concentration giving half-maximal binding under the conditions of the assay.

The series has as its system MS2 coat protein. The series is described as follows: apparent Kd, MS2 coat protein; higher = weaker binding; RNA-MaP array; FMN 200 µM where present. Summed up: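 Designs on Illumina sequencing-chip clusters, transcribed by stalled E. coli RNA polymerase, were exposed to SNAP-549-labelled MS2 coat protein in doubling steps from 0.7 or 1.5 nM up to 3 µM, without and then with constant ligand. The buffer held 100 mM Tris-HCl pH 7.5, 80 mM KCl, 4 mM MgCl2, BSA, DTT, yeast tRNA and Tween-20. Apparent Kd values are medians of filtered per-cluster binding-curve fits to green signal normalised to red-channel RNA signal and control-cluster median Fmax.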

The mark [1] stands for this setting: designed as: OFF switch for flavin mononucleotide, no ligand.
[2] abbreviates: ligand present: flavin mononucleotide, designed as: OFF switch for flavin mononucleotide.
Setting [3] is: designed as: ON switch for flavin mononucleotide, no ligand.
Where [4] appears, read: ligand present: flavin mononucleotide, designed as: ON switch for flavin mononucleotide.

For “CUGUUUUUCGCAGGAUAUGCUCCUCCUUUAUUUGCAGAAGGGCGUUAAACAUGAGGAUCACCCAUGUAUGGUAAUGACUUUUUC”, the “apparent Kd” value under setting [1] stood at 20.6 nM and the “apparent Kd” value under setting [2] was determined as 67.8 nM.

For the sequence “AUCAGCUCGUCAGGAUAUACAUUACUGCUUCGGCAGUGUAUUAAGAUCACAUGAGGAUCACCCAUGUAGAAGGGACGAGCUGAU”, the “apparent Kd” value is, setting by setting: under setting [1], 23.2 nM; under setting [2], 124 nM.

Regarding “GUAGCUAGUACAGGAUAUUAGUGCGUGUAGUAUUGAGAAGGGUACAUGAGGAUCACCCAUGUGAUCAAUCACUGUUAAGGUUGC”, the “apparent Kd” value stood at 221 nM under setting [1] and 177 nM under setting [2].

As for “CAGCGAUAGCUGAACAAUCUAUCUGAGGAUAUUCAUAUUAAAACAUGAGGAUCACCCAUGUAUUGGGAGAAGGCAGAUAGAUUG”, the “apparent Kd” value reads like this: under setting [3], 42.1 nM; under setting [4], 6.53 nM.

On to “UUACUUUUACAGAAGGUUUAAUAAUAUAUAAAAGAAGGAUAUGUAACAUGAGGAUCACCCAUGUUUCACCCACAUGAGGAUCAU”, for which the “apparent Kd” value by setting is: under setting [1], 11.5 nM; under setting [2], 9.79 nM.

Turning to “AUCAGCUCGUCAGGAUAUACAACACUGCUUCGGCAGUAUGAUAAGAUAACAUGAGGAUCACCCAUGUAGAAGGGACGAGCUGAU”, the “apparent Kd” value was found to be 6.99 nM under setting [1] and 9.17 nM under setting [2].

Take “AUUUUACAUGAGGAUCACCCAUGUUUUGGCGGGUCAGGAUAUAGAUCGGAUGAGUUCUGUCUAGAAGGGACAUGUA”: the “apparent Kd” value under setting [3] came out at 77.5 nM and the “apparent Kd” value under setting [4] was 71.6 nM.

In the case of “GCUUUCGCAUGAGGAUAUGCUCGAGUUUAGAGAGCAGAAGGCAUGUCAUAAGACAUGAGGAUCACCCAUGUAGUUAAAAUUGCA”, the “apparent Kd” value is 164 nM under setting [3] and 10.7 nM under setting [4].

With “AGGUCGGGAUAAGGGCAUUCGACUCAGGAUAUGGGAGGUUUACAUGAGGAUCACCCAUGUUUCACCCAGAAGGGAGUUCAAACU”, the “apparent Kd” value was 7.59 nM under setting [3] and 5.84 nM under setting [4].

Turning to “UGGACUGGGCAGAAGGGACAUGAGGAUCACCCAUGUCUUGGGCUACUUCAGUCAGGAUAUGCCCAAUAAAUAUCCGUGCAUCAA”, the “apparent Kd” value under setting [1] is 13.3 nM and the “apparent Kd” value under setting [2] was 67.1 nM.

On to “UACCUGAGGCAAAGCUUUAGGUAUACAUGAGGAUCACCCAUGUAGGAUAUGGUAGGCUUUGCUUACCAGAAGGACAUGUUAAUA”, for which the “apparent Kd” value under setting [1] came out at 17.3 nM and the “apparent Kd” value under setting [2] came out at 56.3 nM.

In the case of “GGUCCAUCAUGAGGAUAUGGCACCUUAUUGGUGCCAGAAGGCGUGUCUAUAGACAUGAGGAUCACCCAUGUAAUAAAUUGGACC”, the “apparent Kd” value was found to be 614 nM under setting [3] and 49.6 nM under setting [4].

For the sequence “CUGGUUAGUCAGGAUAUCGUGUGGGUAAUUGUACGAGAAGGGACGACAUGAGGAUCACCCAUGUGGUCUUUGGG”, the “apparent Kd” value by setting is: under setting [1], 24.8 nM; under setting [2], 56.2 nM.

Consider “UAUGUUGUUGUGAGGAUAUACUUUGUUUGGUCGUAGUAGAAGGCACAUGAGGAUCACCCAUGUAGAUUUUUGGU”, for which the “apparent Kd” value reads like this: under setting [1], 19.4 nM; under setting [2], 24.8 nM.

As for “GGAAAACAUGAGGAUCACCCAUGUAAGGAUAUGCAAAAGGAUAUAGAAGGAAAAAAAAGCAGAAGGUACAAAGG”, the “apparent Kd” value runs as follows: under setting [1], 39.9 nM; under setting [2], 74.8 nM.

For the sequence “AACAGCUCGUCAGGAUAUAUUAUCUUUUUAUGUAUUUAUGUACAUGAGGAUCACCCAUGUUGUUUGUAGAAGGGACGAGCUGAA”, the “apparent Kd” value worked out at 30.4 nM under setting [1] and 26.5 nM under setting [2].

As for “GUGUACGGAGGAUAUAUGUGGGCAGGCUGACCUGCAGCUUCACAUGAGGAUCACCCAUGUAGAAGGCUGUGCAC”, the “apparent Kd” value by setting is: under setting [1], 22.2 nM; under setting [2], 92.9 nM.

Take “GGAGAGCAAGGAUAUACAUGAGGAUCACCCAUGUACGGUCAUUUGGGCAUGUCUGUAAGUAGAAGGUGUUUUGG”: the “apparent Kd” value runs as follows: under setting [1], 45.2 nM; under setting [2], 58.5 nM.

Take “ACAUGAGGAUGAGGAUAUUCAUCCAUGAGGAUAGAAGAAGGCAUACAUGAGGAUCACCCAUGUAUACACAUGAGGAUCCCUUAU”: the “apparent Kd” value runs as follows: under setting [1], 44.5 nM; under setting [2], 121 nM.

As to “UGUUGUAUUACAGGAUAUCUAUUAUUUUUAUUUAGAGAAGGGUAUUCACAUGAGGAUCACCCAUGUAUAUACGAGGAAGAUGUG”, the “apparent Kd” value runs as follows: under setting [3], 91.5 nM; under setting [4], 107 nM.

For the sequence “AUAUAUAGUGUGAGGAUAUGCUGGUCCUUGGAUCAGCAGAAGGCACAUGAGGAUCACCCAUGUAGUUUAUUUUG”, the “apparent Kd” value turned out to be 17.5 nM under setting [1] and 77 nM under setting [2].

On to “AACAUGGUACAGAAGGGCUAUUUAUUUAAUUAUUAUUUAGAACAGCAUAGCAGGAUAUGUUUAACAUGAGGAUCACCCAUGUAC”, for which the “apparent Kd” value runs as follows: under setting [3], 71.3 nM; under setting [4], 14.7 nM.

As to “UAUAUUUAUGUAGGAUAUGGUCUAUAAAAUAGACCAGAAGGACAUGAGGAUCACCCAUGUAUGAAAUUCCAUAAUUGCCGUGUA”, the “apparent Kd” value reads like this: under setting [1], 11.4 nM; under setting [2], 11.4 nM.

For the sequence “CCUCAUAUUUAGGAUAUGAUUGGUAAUUAUUAGUUAGAAGGAGGUACAUGAGGAUCACCCAUGUAAUAUUUAAA”, the “apparent Kd” value was found to be 21.5 nM under setting [1] and 21.2 nM under setting [2].

In the case of “GUGAUGAUCGAGAAGGCCACUACAUGAGGAUCACCCAUGUCGUGGUGUAUUGGAGGAUAUCGAUCGACGUCUUAUGAGGACAUA”, the “apparent Kd” value reads like this: under setting [1], 4.82 nM; under setting [2], 5.95 nM.

For the sequence “GGAGACCUCGCAGGAUAUGCUGGACUUUGUCCAGCAGAAGGGUGAAAACAUGAGGAUCACCCAUGUAUGGUCUCCAAAUUUAAU”, the “apparent Kd” value is, setting by setting: under setting [3], 1060 nM; under setting [4], 54.3 nM.

Consider “AUCAGCUCGUCAGGAUAUACAUCACUGCUUCGGCAGUGUGGUAAGGUCACAUGAGGAUCACCCAUGUAGAAGGGACGAGCUGAU”, for which the “apparent Kd” value is 8.48 nM under setting [1] and 106 nM under setting [2].

Consider “UUCUUGGCAGGAUAUGCUCUCUUAGACAUGAGGAUCACCCAUGUGUUCAUUCUUUCUUUUGCAGAAGGGCCUUAAU”, for which the “apparent Kd” value runs as follows: under setting [1], 56.5 nM; under setting [2], 69.9 nM.

Turning to “UUCGAGCCAAGGCUCGCGAGUACACAGGAUAUGAAAAGUCACAUGAGGAUCACCCAUGUCCAAAAUCAGAAGGGUGAGACUAAG”, the “apparent Kd” value reads like this: under setting [3], 520 nM; under setting [4], 101 nM.

With “GCCGAAAAUGUGAGGAUAUACCUAUGGAUACAUAGGUAGAAGGCACAUGAGGAUCACCCAUGUUCCUCAUCGGC”, the “apparent Kd” value under setting [1] was 114 nM and the “apparent Kd” value under setting [2] came to 435 nM.

For “UGUUGUAUUACAGGAUAUCUAUUAGUAUUAUUUAGAGAAGGGUAUUCACAUGAGGAUCACCCAUGUAUAUACGAGGAAGUUGUG”, the “apparent Kd” value runs as follows: under setting [3], 46.9 nM; under setting [4], 48.4 nM.

“UUGUAGUACGUAGGAUAUCAAUGAGGAUCACCCUGAGAAGGACGUGAGGACAUGAGGAUCACCCAUGUGGAUCACCCAUGUCAU”: the “apparent Kd” value runs as follows: under setting [1], 191 nM; under setting [2], 145 nM.

“UAUAUAAUAAGAGCUGGCUCUAAAACAUGAGGAUCACCCAUGUAGGAUAUCAGCACGAUAAGUGCUGAGAAGGACAACCAGCUC”: the “apparent Kd” value reads like this: under setting [1], 16.3 nM; under setting [2], 17.3 nM.

For the sequence “GUGUCGUCAGGAUAUCCUACAUAACUAUCGUUGUUACCAUUGGAGAAGGGACAUGAGGAUCACCCAUGUUUUCC”, the “apparent Kd” value stood at 19.3 nM under setting [1] and 19.7 nM under setting [2].

Take “UGACGGAGCUGAGGAUAUAUACAUGAGGAUCACCCAUGUAAGCUCCAGGAAACUGGAGCAAAUGUAUAGAAGGCAGCUCCGUCA”: the “apparent Kd” value stood at 30.3 nM under setting [1] and 48 nM under setting [2].

In the case of “AAACAUGUCCGAGGAUAUCUGGAAACAUUUCCAAGAGAAGGCGGACAUGAGGAUCACCCAUGUCUCUCCUCAUCAAAUCCAAGA”, the “apparent Kd” value reads like this: under setting [1], 8 nM; under setting [2], 77.4 nM.

Take “UUUGGUUUGCGAGGAUAUGCUUUUAGUAAGUUAGCAGAAGGCGCGUUACAUAGAACCUCUUGUUACAUGAGGAUCACCCAUGUU”: the “apparent Kd” value by setting is: under setting [1], 88.2 nM; under setting [2], 95 nM.

Consider “CUAUGAACGAUAGGAUAUACUGAGGUUGAGUGGGUAGAAGGAUCGAUAGUGUAGAAGACAUGAGGAUCACCCAUGUUAUGGAUU”, for which the “apparent Kd” value is, setting by setting: under setting [3], 505 nM; under setting [4], 318 nM.

Consider “AGAUAAGUCACAGGAUAUUCCUACAUUAAUAUGGAAGAAGGGUGAGCAUGAUUCGAUACAUGAGGAUCACCCAUGUAUCCGCGA”, for which the “apparent Kd” value amounted to 78.4 nM under setting [3] and 19.7 nM under setting [4].

Consider “AAGCCUAAUGAGAAGGUGUGUAUAAAUUAUAUACAAGGAUAUCGGUCGAGCGUGUUGACAUGAGGAUCACCCAUGUUGAGGCUU”, for which the “apparent Kd” value reads like this: under setting [3], 10.3 nM; under setting [4], 6.22 nM.

On to “GUAGCAUACAGAGGAUAUUCAAACCGGAAACGGAACAUGAGGAUCACCCAUGUGGCGAAAGCCAGGGAGAAGGCUGAAUGCUAC”, for which the “apparent Kd” value was 44.5 nM under setting [3] and 16.8 nM under setting [4].

For “UAAACGUUCUAGAAGGUGCUUUUGUUAAACAAGCAAGGAUAUAGACAUGAGGAUCACCCAUGUCUUUGUGACAUCGACAUACUU”, the “apparent Kd” value by setting is: under setting [1], 8.44 nM; under setting [2], 11.2 nM.

Consider “UAAGAGCGAGGAUAUACGUCGCUGGUCCGGAUGGACGCAUGACAUGAGGAUCACCCAUGUAGAAGGCGCAAAAC”, for which the “apparent Kd” value under setting [1] stood at 22.9 nM and the “apparent Kd” value under setting [2] was 73.3 nM.

“GCCGAAAGUGUGAGGAUAUACCUAUGGAUACAUAGGUAGAAGGCACAUGAGGAUCACCCAUGUUCCUAAACGGC”: the “apparent Kd” value under setting [1] amounted to 80.2 nM and the “apparent Kd” value under setting [2] came to 421 nM.

For the sequence “CGACUGUGAGGAUAUGGUGAGUAGUGCCUGAGCGCUGCUCACCAGAAGGCACAUGAGGAUCACCCAUGUAUGAC”, the “apparent Kd” value reads like this: under setting [1], 110 nM; under setting [2], 214 nM.

For the sequence “UCCUUCUGUUGAGGAUAUGUAAGACAGCGGCUGCUAUUACGGCACGCUGAUACAGAAGGCAACAUGAGGAUCACCCAUGUUCAA”, the “apparent Kd” value turned out to be 24.1 nM under setting [1] and 189 nM under setting [2].

Regarding “GGCCUGUUAGGAUAUUAGUAGUAGUCAGAAUAGACUAUUACUGAGAAGGGACAUGAGGAUCACCCAUGUUGGCC”, the “apparent Kd” value under setting [1] was found to be 17.5 nM and the “apparent Kd” value under setting [2] came out at 19.9 nM.

As for “GUAUUUUAAGUAAGGAUAUGCCUCUGGAAACGGAGGUAGAAGGUACAUGAGGAUCACCCAUGUUUCUCUUUUGG”, the “apparent Kd” value amounted to 16.3 nM under setting [1] and 20.6 nM under setting [2].
